Values after ≈ are worked out from the molar mass of the structure shown. Active and inactive are the calls of the source. The rule behind the calls is not given here.
Legend:
[1] = tested on: Mus musculus; experiment: Antiinflammatory activity in mouse assessed as inhibition of carrageenan-induced increase in paw volume at 200 mg/kg administered 1 hr prior to carrageenan challenge measured after 3 hrs relative to control; format: functional
Procedure, shortened: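 Mice were fasted 2 h and placed in groups of five. Controls received saline i.p. Phenylbutazone was given at 100 mg/kg i.p., curcumin at 200 mg/kg i.p., and derivatives at 200 mg/kg. After 1 h, 0.1 mL of 1% carrageenan in saline was injected subplantar into the right hind paw. Paw volume was followed by plethysmometer for 3 h, and % inhibition was calculated as (Vc − Vt)/Vc × 100.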

[2] = tested on: HCT-116; experiment: Cytotoxicity against human HCT116 cells after 24 hrs by MTT assay; format: functional, cell-based
Procedure, shortened: (§1)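 The MTT assay seeded 5 × 10⁴ cells per well and grew them 24 h in RPMI 1640 with compound at 2.5–200 µM. Medium without cells was the blank and adriamycin the positive control. MTT was added for 4 h at 37 °C, formazan was solubilised, and absorbance was read at 570 nm. IC50 is the concentration that cuts viability 50% against untreated cells.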

[3] = tested on: QG-56; experiment: Cytotoxicity against human QG56 cells after 24 hrs by MTT assay; format: functional, cell-based; procedure, shortened: as §1
[4] = tested on: HeLa; experiment: Cytotoxicity against human HeLa cells after 24 hrs by MTT assay; format: functional, cell-based; procedure, shortened: as §1
[5] = tested on: HepG2; experiment: Cytotoxicity against human HepG2 cells after 24 hrs by MTT assay; format: functional, cell-based; procedure, shortened: as §1
[6] = tested on: Trichoderma viride; experiment: Antifungal activity against Trichoderma viride MTCC 1107 after 48 hrs; format: functional; settings: MTCC 1107, 48 h
[7] = tested on: Trichoderma viride; experiment: Antifungal activity against Trichoderma viride MTCC 1107 assessed as zone of inhibition at 20 uM after 48 hrs by disc diffusion method; format: functional
Procedure, shortened: (§2)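 Spores from 4-day potato dextrose agar cultures, suspended in sterile water at 1.5 × 10⁵ CFU/mL. 0.2 mL was spread on potato dextrose agar. 5 mm filter-paper discs soaked with test compound were laid on the lawn. Incubation was 48 h at 28 °C, then the inhibition zone was measured in mm. Fluconazole was the positive control and acetone the negative control.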

[8] = tested on: Trichoderma viride; experiment: Antifungal activity against Trichoderma viride MTCC 1107 assessed as zone of inhibition at 40 uM after 48 hrs by disc diffusion method; format: functional; settings: MTCC 1107, 48 h, read-out: IZ; procedure, shortened: as §2
[9] = tested on: Trichoderma viride; experiment: Antifungal activity against Trichoderma viride MTCC 1107 assessed as zone of inhibition at 80 uM after 48 hrs by disc diffusion method; format: functional; settings: MTCC 1107, 48 h, read-out: IZ; procedure, shortened: as §2
[10] = tested on: Curvularia lunata; experiment: Antifungal activity against Curvularia lunata MTCC 581 after 48 hrs; format: functional; settings: MTCC 581, 48 h
[11] = tested on: Curvularia lunata; experiment: Antifungal activity against Curvularia lunata MTCC 581 assessed as zone of inhibition at 20 uM after 48 hrs by disc diffusion method; format: functional; procedure, shortened: as §2
[12] = tested on: Curvularia lunata; experiment: Antifungal activity against Curvularia lunata MTCC 581 assessed as zone of inhibition at 40 uM after 48 hrs by disc diffusion method; format: functional; procedure, shortened: as §2
[13] = tested on: Aspergillus flavus; experiment: Antifungal activity against Aspergillus flavus MTCC 1021 after 48 hrs; format: functional
[14] = tested on: Curvularia lunata; experiment: Antifungal activity against Curvularia lunata MTCC 581 assessed as zone of inhibition at 80 uM after 48 hrs by disc diffusion method; format: functional; settings: MTCC 581, 48 h, read-out: IZ; procedure, shortened: as §2
[15] = tested on: Aspergillus flavus; experiment: Antifungal activity against Aspergillus flavus MTCC 1021 assessed as zone of inhibition at 80 uM after 48 hrs by disc diffusion method; format: functional; procedure, shortened: as §2
[16] = tested on: Aspergillus niger; experiment: Antifungal activity against Aspergillus niger MTCC 1108 after 48 hrs; format: functional; settings: MTCC 1108, 48 h
[17] = tested on: Aspergillus niger; experiment: Antifungal activity against Aspergillus niger MTCC 1108 assessed as zone of inhibition at 20 uM after 48 hrs by disc diffusion method; format: functional; procedure, shortened: as §2
[18] = tested on: Aspergillus niger; experiment: Antifungal activity against Aspergillus niger MTCC 1108 assessed as zone of inhibition at 40 uM after 48 hrs by disc diffusion method; format: functional; procedure, shortened: as §2
[19] = tested on: Aspergillus niger; experiment: Antifungal activity against Aspergillus niger MTCC 1108 assessed as zone of inhibition at 80 uM after 48 hrs by disc diffusion method; format: functional; settings: MTCC 1108, 48 h, read-out: IZ; procedure, shortened: as §2
[20] = tested on: Escherichia coli; experiment: Antimicrobial activity against Escherichia coli ATCC 35218 after 24 hrs by broth micro serial dilution method; format: functional; settings: ATCC 35218, 24 h
Procedure, shortened: (§3)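 This was broth microdilution in autoclaved Mueller-Hinton broth. 150 µL of compound per well was serially diluted […], and 50 µL of test organism was added. Plates were incubated 24 h at 37 °C and optical density was read.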

[21] = tested on: Escherichia coli; experiment: Antimicrobial activity against Escherichia coli ATCC 35218 assessed as diameter of inhibition zone at 20 uM after 24 hrs by Kirby -Baur disc diffusion method; format: functional
Procedure, shortened: (§4)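 Kirby-Bauer disc diffusion was used. Acetone stocks (160 µM) were serially doubled down to 80, 40 and 20 µM. 4 µL of each went onto 5 mm sterile paper discs, which were dried 30 min at 50 °C. Inoculum was 1.5 × 10⁸ CFU/mL diluted to 3 × 10² CFU/mL, and 50 µL was spread on Mueller-Hinton agar. After 24 h at 37 °C the inhibition-zone diameter was measured. Ciprofloxacin served as positive control.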

[22] = tested on: Escherichia coli; experiment: Antimicrobial activity against Escherichia coli ATCC 35218 assessed as diameter of inhibition zone at 40 uM after 24 hrs by Kirby -Baur disc diffusion method; format: functional; settings: ATCC 35218, 24 h, read-out: DIZ; procedure, shortened: as §4
[23] = tested on: Escherichia coli; experiment: Antimicrobial activity against Escherichia coli ATCC 35218 assessed as diameter of inhibition zone at 80 uM after 24 hrs by Kirby -Baur disc diffusion method; format: functional; settings: ATCC 35218, 24 h, read-out: DIZ; procedure, shortened: as §4
[24] = tested on: Pseudomonas aeruginosa; experiment: Antimicrobial activity against Pseudomonas aeruginosa ATCC 15499 after 24 hrs by broth micro serial dilution method; format: functional; settings: ATCC 15499, 24 h; procedure, shortened: as §3
[25] = tested on: Pseudomonas aeruginosa; experiment: Antimicrobial activity against Pseudomonas aeruginosa ATCC 15499 assessed as diameter of inhibition zone at 20 uM after 24 hrs by Kirby -Baur disc diffusion method; format: functional; settings: ATCC 15499, 24 h, read-out: DIZ; procedure, shortened: as §4
[26] = tested on: Pseudomonas aeruginosa; experiment: Antimicrobial activity against Pseudomonas aeruginosa ATCC 15499 assessed as diameter of inhibition zone at 40 uM after 24 hrs by Kirby -Baur disc diffusion method; format: functional; settings: ATCC 15499, 24 h, read-out: DIZ; procedure, shortened: as §4
[27] = tested on: Pseudomonas aeruginosa; experiment: Antimicrobial activity against Pseudomonas aeruginosa ATCC 15499 assessed as diameter of inhibition zone at 80 uM after 24 hrs by Kirby -Baur disc diffusion method; format: functional; settings: ATCC 15499, 24 h, read-out: DIZ; procedure, shortened: as §4
[28] = tested on: Salmonella typhi; experiment: Antimicrobial activity against Salmonella typhi ATCC 23564 after 24 hrs by broth micro serial dilution method; format: functional, Salmonella enterica subsp. enterica serovar Typhi; settings: Salmonella enterica, ATCC 23564, 24 h
[29] = tested on: Salmonella typhi; experiment: Antimicrobial activity against Salmonella typhi ATCC 23564 assessed as diameter of inhibition zone at 20 uM after 24 hrs by Kirby -Baur disc diffusion method; format: functional, Salmonella enterica subsp. enterica serovar Typhi; settings: Salmonella enterica, ATCC 23564, 24 h; read-out: DIZ
[30] = tested on: Salmonella typhi; experiment: Antimicrobial activity against Salmonella typhi ATCC 23564 assessed as diameter of inhibition zone at 40 uM after 24 hrs by Kirby -Baur disc diffusion method; format: functional, Salmonella enterica subsp. enterica serovar Typhi; settings: Salmonella enterica, ATCC 23564, 24 h; read-out: DIZ
[31] = tested on: Salmonella typhi; experiment: Antimicrobial activity against Salmonella typhi ATCC 23564 assessed as diameter of inhibition zone at 80 uM after 24 hrs by Kirby -Baur disc diffusion method; format: functional, Salmonella enterica subsp. enterica serovar Typhi; settings: Salmonella enterica, ATCC 23564, 24 h; read-out: DIZ
[32] = tested on: Bacillus cereus; experiment: Antimicrobial activity against Bacillus cereus MTCC 7350 after 24 hrs by broth micro serial dilution method; format: functional; settings: MTCC 7350, 24 h; procedure, shortened: as §3
[33] = tested on: Bacillus cereus; experiment: Antimicrobial activity against Bacillus cereus MTCC 7350 assessed as diameter of inhibition zone at 40 uM after 24 hrs by Kirby -Baur disc diffusion method; format: functional; procedure, shortened: as §4
[34] = tested on: Bacillus cereus; experiment: Antimicrobial activity against Bacillus cereus MTCC 7350 assessed as diameter of inhibition zone at 80 uM after 24 hrs by Kirby -Baur disc diffusion method; format: functional; settings: MTCC 7350, 24 h, read-out: DIZ; procedure, shortened: as §4
[35] = tested on: Staphylococcus aureus; experiment: Antimicrobial activity against Staphylococcus aureus ATCC 11632 after 24 hrs by broth micro serial dilution method; format: functional; settings: ATCC 11632, 24 h; procedure, shortened: as §3
[36] = tested on: Staphylococcus aureus; experiment: Antimicrobial activity against Staphylococcus aureus ATCC 11632 assessed as diameter of inhibition zone at 20 uM after 24 hrs by Kirby -Baur disc diffusion method; format: functional; procedure, shortened: as §4
[37] = tested on: Staphylococcus aureus; experiment: Antimicrobial activity against Staphylococcus aureus ATCC 11632 assessed as diameter of inhibition zone at 40 uM after 24 hrs by Kirby -Baur disc diffusion method; format: functional; procedure, shortened: as §4
[38] = tested on: Staphylococcus aureus; experiment: Antimicrobial activity against Staphylococcus aureus ATCC 11632 assessed as diameter of inhibition zone at 80 uM after 24 hrs by Kirby -Baur disc diffusion method; format: functional; settings: ATCC 11632, 24 h, read-out: DIZ; procedure, shortened: as §4

With `COc1cc(/C=C/C(CC(/C=C/c2ccc(O)c(OC)c2)=N/c2ccc(S(N)(=O)=O)cc2)=N\c2ccc(S(N)(=O)=O)cc2)ccc1O` as the molecule, how does the inhibition in vivo at 200 mg/kg [1] read?
The inhibition in vivo at 200 mg/kg was 12.9%.

What about the IC50 [2] of the same molecule?
The IC50 was 100 µM.

And the IC50 [3]?
The IC50 was greater than 100 µM.

And the IC50 [4]?
Its IC50 is 100 µM.

And the IC50 [5]?
Its IC50 is greater than 100 µM.

What about the MIC [6] of the same molecule?
The MIC was 40 µM (≈ 27.1 µg/mL).

And the “inhibition zone (IZ)” value [7]?
Its value is “inactive”.

What about the zone of inhibition at 40 µM [8] of the same molecule?
The zone of inhibition at 40 µM was 10 mm.

What about the zone of inhibition at 80 µM [9] of the same molecule?
Its zone of inhibition at 80 µM is 11 mm.

And the MIC [10]?
The MIC was greater than 80 µM.

What about the “inhibition zone (IZ)” value [11] of the same molecule?
Its value is “inactive”.

And the “inhibition zone (IZ)” value [12]?
The value was “inactive”.

What about the MIC [13] of the same molecule?
The MIC was “inactive”.

What about the zone of inhibition at 80 µM [14] of the same molecule?
Its zone of inhibition at 80 µM is 9 mm.

And the “inhibition zone (IZ)” value [15]?
Its value is “inactive”.

And the MIC [16]?
Its MIC is greater than 80 µM.

What about the “inhibition zone (IZ)” value [17] of the same molecule?
The value was “inactive”.

What about the “inhibition zone (IZ)” value [18] of the same molecule?
Its value is “inactive”.

And the zone of inhibition at 80 µM [19]?
The zone of inhibition at 80 µM was 9 mm.

And the MIC [20]?
Its MIC is 40 µM (≈ 27.1 µg/mL).

And the “diameter of the inhibition zone (DIZ)” value [21]?
Its value is “inactive”.

And the zone of inhibition at 40 µM [22]?
Its zone of inhibition at 40 µM is 10 mm.

And the zone of inhibition at 80 µM [23]?
The zone of inhibition at 80 µM was 12 mm.

What about the MIC [24] of the same molecule?
The MIC was 40 µM (≈ 27.1 µg/mL).

What about the zone of inhibition at 20 µM [25] of the same molecule?
Its zone of inhibition at 20 µM is 9 mm.

What about the zone of inhibition at 40 µM [26] of the same molecule?
The zone of inhibition at 40 µM was 11 mm.

And the zone of inhibition at 80 µM [27]?
Its zone of inhibition at 80 µM is 18 mm.

What about the MIC [28] of the same molecule?
Its MIC is 40 µM (≈ 27.1 µg/mL).

What about the zone of inhibition at 20 µM [29] of the same molecule?
The zone of inhibition at 20 µM was 9 mm.

And the zone of inhibition at 40 µM [30]?
Its zone of inhibition at 40 µM is 11 mm.

And the zone of inhibition at 80 µM [31]?
The zone of inhibition at 80 µM was 16 mm.

And the MIC [32]?
The MIC was 40 µM (≈ 27.1 µg/mL).

And the “diameter of the inhibition zone (DIZ)” value [33]?
Its value is “inactive”.

And the zone of inhibition at 80 µM [34]?
Its zone of inhibition at 80 µM is 11 mm.

And the MIC [35]?
Its MIC is greater than 80 µM.

And the “diameter of the inhibition zone (DIZ)” value [36]?
Its value is “inactive”.

And the “diameter of the inhibition zone (DIZ)” value [37]?
Its value is “inactive”.

What about the zone of inhibition at 80 µM [38] of the same molecule?
The zone of inhibition at 80 µM was 10 mm.
